Laboratory results published in the M2OR odorant receptor database.

Legend:
Conditions in all cases: stereoisomer not certain
OR7D4 (Homo sapiens) = molecular target: T1, OR7D4 (Homo sapiens) (UniProt Q8NG98)
T1 sequence (whole entry): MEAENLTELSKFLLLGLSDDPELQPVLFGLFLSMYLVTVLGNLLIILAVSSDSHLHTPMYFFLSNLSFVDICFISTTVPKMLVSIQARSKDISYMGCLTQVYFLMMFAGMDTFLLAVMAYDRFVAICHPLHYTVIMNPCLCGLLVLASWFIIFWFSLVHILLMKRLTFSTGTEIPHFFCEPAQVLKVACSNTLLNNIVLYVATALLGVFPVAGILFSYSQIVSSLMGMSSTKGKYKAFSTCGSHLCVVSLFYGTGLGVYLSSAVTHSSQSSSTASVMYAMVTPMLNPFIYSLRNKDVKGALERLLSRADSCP
Summary of the method: (§1)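 Each entry records the cell line, G-protein, co-transfected protein and tags used. Methods varied with the source, often transient luciferase assays in mammalian cell lines. A receptor–molecule pair is called responsive (active) if the original authors judged its signal statistically different from baseline and non-responsive (inactive) otherwise.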

OR7E24 (Homo sapiens) = OR7E24 (Homo sapiens) (UniProt Q6IFN5)
Chain of OR7E24 (Homo sapiens) (Q6IFN5 whole entry): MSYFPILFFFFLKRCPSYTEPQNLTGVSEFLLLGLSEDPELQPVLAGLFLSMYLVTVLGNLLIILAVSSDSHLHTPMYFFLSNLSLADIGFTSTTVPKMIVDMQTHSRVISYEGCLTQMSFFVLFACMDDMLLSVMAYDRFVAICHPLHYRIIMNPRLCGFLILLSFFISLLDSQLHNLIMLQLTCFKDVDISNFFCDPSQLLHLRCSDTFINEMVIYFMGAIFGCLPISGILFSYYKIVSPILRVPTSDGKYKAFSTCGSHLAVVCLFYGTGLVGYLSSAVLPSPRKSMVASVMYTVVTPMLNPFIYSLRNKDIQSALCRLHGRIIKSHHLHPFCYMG
Summary of the method: as §1

OR7G1 (Homo sapiens) = OR7G1 (Homo sapiens) (UniProt Q8NGA0)
Chain of OR7G1 (Homo sapiens) (Q8NGA0 whole entry): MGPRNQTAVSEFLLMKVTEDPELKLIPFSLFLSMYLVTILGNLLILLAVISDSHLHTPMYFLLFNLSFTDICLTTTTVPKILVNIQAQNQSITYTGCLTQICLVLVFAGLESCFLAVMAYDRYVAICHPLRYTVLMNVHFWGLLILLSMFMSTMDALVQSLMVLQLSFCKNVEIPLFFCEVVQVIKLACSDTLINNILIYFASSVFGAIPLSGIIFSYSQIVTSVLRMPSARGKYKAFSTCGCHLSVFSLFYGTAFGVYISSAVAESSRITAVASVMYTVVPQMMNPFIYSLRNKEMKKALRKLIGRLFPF
Summary of the method: as §1

OR7G2 (Homo sapiens) = OR7G2 (Homo sapiens) (UniProt Q8NG99)
Chain of OR7G2 (Homo sapiens) (Q8NG99 whole entry): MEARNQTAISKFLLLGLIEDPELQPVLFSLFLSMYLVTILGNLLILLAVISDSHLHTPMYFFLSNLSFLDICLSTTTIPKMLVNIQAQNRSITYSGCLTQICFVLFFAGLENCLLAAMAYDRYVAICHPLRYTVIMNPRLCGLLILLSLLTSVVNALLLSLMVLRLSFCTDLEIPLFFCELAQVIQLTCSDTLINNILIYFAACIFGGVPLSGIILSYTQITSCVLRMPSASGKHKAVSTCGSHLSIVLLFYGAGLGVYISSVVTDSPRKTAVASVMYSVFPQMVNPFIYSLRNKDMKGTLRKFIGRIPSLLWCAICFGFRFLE
Summary of the method: as §1

OR7G3 (Homo sapiens) = OR7G3 (Homo sapiens) (UniProt Q8NG95)
Chain of OR7G3 (Homo sapiens) (Q8NG95 whole entry): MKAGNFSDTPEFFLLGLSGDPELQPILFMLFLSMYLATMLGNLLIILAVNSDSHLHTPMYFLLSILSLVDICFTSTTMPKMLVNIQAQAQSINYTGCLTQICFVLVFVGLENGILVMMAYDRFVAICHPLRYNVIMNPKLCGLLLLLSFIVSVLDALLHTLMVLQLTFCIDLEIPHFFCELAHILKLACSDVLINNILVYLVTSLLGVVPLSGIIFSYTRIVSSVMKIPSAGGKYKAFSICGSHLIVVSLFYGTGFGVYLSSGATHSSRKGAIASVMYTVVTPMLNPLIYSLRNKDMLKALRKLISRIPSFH
Summary of the method: as §1

OR8A1 (Homo sapiens) = OR8A1 (Homo sapiens) (UniProt Q8NGG7)
Chain of OR8A1 (Homo sapiens) (Q8NGG7 whole entry): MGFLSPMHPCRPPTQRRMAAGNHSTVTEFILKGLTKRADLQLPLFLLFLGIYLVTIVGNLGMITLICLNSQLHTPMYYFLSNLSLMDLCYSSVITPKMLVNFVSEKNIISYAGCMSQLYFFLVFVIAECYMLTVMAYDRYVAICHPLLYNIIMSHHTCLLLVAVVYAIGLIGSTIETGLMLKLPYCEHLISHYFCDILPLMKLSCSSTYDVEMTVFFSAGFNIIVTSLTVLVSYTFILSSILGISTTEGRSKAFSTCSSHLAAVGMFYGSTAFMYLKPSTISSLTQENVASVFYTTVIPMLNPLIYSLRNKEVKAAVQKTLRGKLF
Summary of the method: as §1

OR7D4 = test system: OR7D4
Chain of OR7D4 (as listed by the source): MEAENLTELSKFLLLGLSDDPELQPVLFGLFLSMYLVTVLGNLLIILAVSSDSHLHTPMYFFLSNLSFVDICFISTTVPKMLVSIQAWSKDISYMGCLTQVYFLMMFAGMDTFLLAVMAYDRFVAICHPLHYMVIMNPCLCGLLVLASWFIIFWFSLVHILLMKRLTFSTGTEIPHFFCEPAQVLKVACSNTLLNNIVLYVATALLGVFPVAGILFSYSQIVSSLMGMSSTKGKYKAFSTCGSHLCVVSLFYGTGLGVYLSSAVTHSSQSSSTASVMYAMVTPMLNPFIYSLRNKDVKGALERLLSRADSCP
Summary of the method: as §1

OR7D4 R88W = test system: OR7D4 R88W
Chain of OR7D4 R88W (as listed by the source, stated change not applied): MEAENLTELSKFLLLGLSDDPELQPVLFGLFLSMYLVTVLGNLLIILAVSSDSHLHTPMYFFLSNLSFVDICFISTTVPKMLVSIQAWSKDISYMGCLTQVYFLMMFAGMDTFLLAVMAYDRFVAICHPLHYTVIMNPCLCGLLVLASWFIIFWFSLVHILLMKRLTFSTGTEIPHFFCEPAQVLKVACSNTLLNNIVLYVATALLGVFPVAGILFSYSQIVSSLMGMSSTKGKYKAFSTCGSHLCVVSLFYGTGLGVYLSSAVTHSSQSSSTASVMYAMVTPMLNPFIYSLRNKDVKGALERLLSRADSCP
Summary of the method: as §1

OR7G2 = test system: OR7G2
Chain of OR7G2 (as listed by the source): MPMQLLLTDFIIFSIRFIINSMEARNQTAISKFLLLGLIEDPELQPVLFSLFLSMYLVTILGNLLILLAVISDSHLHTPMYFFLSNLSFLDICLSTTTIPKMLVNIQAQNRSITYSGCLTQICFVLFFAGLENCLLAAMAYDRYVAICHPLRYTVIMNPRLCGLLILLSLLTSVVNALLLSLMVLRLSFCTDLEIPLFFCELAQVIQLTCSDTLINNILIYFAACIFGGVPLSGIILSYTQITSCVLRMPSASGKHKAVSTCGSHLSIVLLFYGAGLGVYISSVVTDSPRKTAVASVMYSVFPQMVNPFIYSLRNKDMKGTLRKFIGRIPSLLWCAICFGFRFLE
Summary of the method: as §1

OR7G3 M29V = test system: OR7G3 M29V
Chain of OR7G3 M29V (as listed by the source, stated change not applied): as the sequence (Q8NG95 whole entry) above, with M29V counted along it
Summary of the method: as §1

Measured: odorant receptor agonist call

Cc1c([N+](=O)[O-])c(C)c([N+](=O)[O-])c(C(C)(C)C)c1[N+](=O)[O-]
inactive: OR7D4 (Homo sapiens) | OR7E24 (Homo sapiens) | OR7G1 (Homo sapiens) | OR7G2 (Homo sapiens) | OR7G3 (Homo sapiens) | OR8A1 (Homo sapiens)

C=C(C)C1CCC2(C)OOC(C1)O2 (configuration not stated)
inactive: OR7D4 (Homo sapiens) | OR7D4

C=CCOC(=O)Cc1ccccc1
not listed: OR7G2 (Homo sapiens)
inactive: all other assays above
